In PubChem BioAssay AID504323 (Broad Institute, 2011):
“And” between values parts separate entries of the source, which are not always exact repeats. Identical values can stand only once. The source made the active and inactive calls.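 The calls were made as follows: active = compounds lowering the viability signal whose fitted AC50 is no more than ten times their top tested dose; inconclusive = flat fit with a 30 to 70% drop, or poor fit; inactive = the rest.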

test system: U2OS HRE-luciferase cells, viability toxicity, luminescence; assay: U2OS reporter cell viability with added zinc – zinc-supplemented medium, dry powder, cytotoxicity control for HIF pathway activator project, dose response (AID 504323); settings: not given
Method in brief: (§1)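 Assay system: U2OS 3×HRE-luciferase reporter cells. Amount: 6,000 cells per well. Buffer or medium: 50 µM zinc sulfate final. Dosing: Eight-point compound series with threefold dilution steps. Schedule: 24 h attachment, then 24 h compound exposure at 37 °C. Technique: CellTiter-Glo luminescence for cell viability.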

| SMILES | AC50 |
| --- | --- |
| c1ccc(-c2nnc(Nc3nc(-c4ccccn4)nnc3-c3ccccc3)s2)cc1 | > 38 µM (inactive) |
| Cn1c(-c2ccccc2)cnc1Nc1nc(-c2ccccn2)nnc1-c1ccccc1 | > 38 µM (inactive) |
| O=C(NC1CCc2ccccc2C1)c1cc(-c2ccccc2)on1 (centres undefined) | > 38 µM (inactive) |
| c1ccc(-c2nnc(-c3ccccn3)nc2Nc2nc3ccccc3s2)cc1 | 8.1 µM |
| c1ccc(-c2nnc(-c3ccccn3)nc2Nc2cnc3ccccc3n2)cc1 | 10.1 µM |

test system: not listed separately; assay: as above; settings: U2OS HRE-luciferase cells, viability toxicity, luminescence; at 38 µM (top of the series)
Method in brief: as §1

| SMILES | activity change, negative = toxicity |
| --- | --- |
| CCCCNC(=O)c1cc(-c2ccccc2)on1 | 15.6% (inactive) |
| O=C(c1cc(-c2ccccc2)on1)N1CCN(c2ccncc2)CC1 | -1.95% (inactive) |
| O=C(Nc1nc2ccccc2s1)c1cc(-c2ccccc2)on1 | 18.7% (inactive) |
| O=C(Nc1ncc(-c2ccccc2)o1)c1cc(-c2ccccc2)on1 | -2.78% (inactive) |
| c1ccc(-c2nnc(-c3ccccn3)nc2NCCc2ccccn2)cc1 | 12.3% (inactive) |
| c1ccc(-c2nnc(-c3ccccn3)nc2N2CCC(N3CCOCC3)CC2)cc1 | 21.5% (inactive) |
| CC(C)(C)CCNC(=O)c1cc(-c2ccccc2)on1 | -8.3% (inactive) |
| Cc1cccc(CNc2nc(-c3ccccn3)nnc2-c2ccccc2)c1 | -2.48% (inactive) |
| O=C(Nc1cnc2ccccc2c1)c1cc(-c2ccccc2)on1 | 5.21% (inactive) |
| CC(Nc1nc(-c2ccccn2)nnc1-c1ccccc1)c1ccccc1 (centres undefined) | -0.542% (inactive) |
| O=C(NCCN1CCOCC1)c1cc(-c2ccccc2)on1 | 10.8% (inactive) |
| O=C(NCCCO)c1cc(-c2ccccc2)on1 | 3.54% (inactive) |
| O=C(c1cc(-c2ccccc2)on1)N1CCC(N2CCOCC2)CC1 | 2.52% (inactive) |
| c1ccc(-c2nnc(-c3ccccn3)nc2NCCCN2CCOCC2)cc1 | 23.8% (inactive) |
| Cc1ccc(Nc2nc(-c3ccccn3)nnc2-c2ccccc2)cn1 | 3.19% (inactive) |
| Cc1ccc(NC(=O)c2cc(-c3ccccc3)on2)cn1 | -11.1% (inactive) |
| Cc1ccc(CNC(=O)c2cc(-c3ccccc3)on2)cc1 | -12.8% (inactive) |
| CN1CCN(C(=O)c2cc(-c3ccccc3)on2)CC1 | 2.31% (inactive) |
| CC(C)(C)OC(=O)N1CCN(Cc2ccc(O)c3ncccc23)CC1 | 6.73% (inactive) |
| Oc1ccc(CNC2CCc3ccccc32)c2cccnc12 (centres undefined) | -6.14% (inactive) |
| c1ccc(-c2nnc(-c3ccccn3)nc2N2CCN(c3ccncc3)CC2)cc1 | 16.2% (inactive) |
| Oc1ccc(CN2CCc3ccccc3C2)c2cccnc12 | -93.5% (inactive) and -0.278% (inactive) |
| c1ccc(-c2nnc(-c3ccccn3)nc2NCc2ccccn2)cc1 | -3.76% (inactive) |
| O=C(NCCCn1ccnc1)c1cc(-c2ccccc2)on1 | -5.48% (inactive) |
| c1ccc(-c2nnc(-c3ccccn3)nc2NCC2CC2)cc1 | 20.9% (inactive) |

| SMILES | activity change, negative = toxicity |
| --- | --- |
| COc1ccccc1N1CCN(Cc2ccc(O)c3ncccc23)CC1 | -14.5% (inactive) |
| c1ccc(-c2nnc(-c3ccccn3)nc2N2CCC(C3CCCCC3)C2)cc1 (centres undefined) | 25.2% (inactive) |
| OCC1CCN(c2nc(-c3ccccn3)nnc2-c2ccccc2)CC1 | 10.9% (inactive) |
| O=C(c1cc(-c2ccccc2)on1)N1CCc2cccnc21 | -4.78% (inactive) |
| Clc1cccc(CNc2nc(-c3ccccn3)nnc2-c2ccccc2)c1 | -1.81% (inactive) |
| Oc1ccc(CN2CCC(Cc3ccccc3)CC2)c2cccnc12 | -1.98% (inactive) |
| CN(C)c1nc(-c2ccccn2)nnc1-c1ccccc1 | 33.4% (inactive) |
| Cc1cccc(CNC(=O)c2cc(-c3ccccc3)on2)c1 | -2.43% (inactive) |
| O=C(NCc1ccccc1)c1cc(-c2ccccc2)on1 | 4.7% (inactive) |
| c1ccc(-c2nnc(-c3ccccn3)nc2N2CCC(c3ccccc3)C2)cc1 (centres undefined) | -12.2% (inactive) |
| c1ccc(-c2nnc(-c3ccccn3)nc2NCc2cccnc2)cc1 | 30.2% (inactive) |
| O=C(NCC1CC1)c1cc(-c2ccccc2)on1 | 22.5% (inactive) |
| O=C(NCC1CCCCC1)c1cc(-c2ccccc2)on1 | -11% (inactive) |
| c1ccc(-c2cccc(CNc3nc(-c4ccccn4)nnc3-c3ccccc3)c2)cc1 | 21.1% (inactive) |
| O=C(NC1Cc2ccccc2C1)c1cc(-c2ccccc2)on1 | -8.56% (inactive) |
| c1ccc(CCNc2nc(-c3ccccn3)nnc2-c2ccccc2)cc1 | -7.93% (inactive) |
| O=C(Nc1nc(-c2ccccc2)cs1)c1cc(-c2ccccc2)on1 | 7.74% (inactive) |
| O=C(Nc1cn2ccccc2n1)c1cc(-c2ccccc2)on1 | 10.3% (inactive) |
| O=C(NCCCCO)c1cc(-c2ccccc2)on1 | 6.82% (inactive) |
| c1ccc(-c2ccc(CNc3nc(-c4ccccn4)nnc3-c3ccccc3)cc2)cc1 | 7.11% (inactive) |
| Cn1c(NC(=O)c2cc(-c3ccccc3)on2)nc2ccccc21 | 16% (inactive) |
| Cn1c(-c2ccccc2)cnc1NC(=O)c1cc(-c2ccccc2)on1 | -1.6% (inactive) |
| C=CCNc1nc(-c2ccccn2)nnc1-c1ccccc1 | 29% (inactive) |
| Cc1ccccc1CNC(=O)c1cc(-c2ccccc2)on1 | 6.54% (inactive) |
| Cc1ccc(CNc2nc(-c3ccccn3)nnc2-c2ccccc2)cc1 | 4.61% (inactive) |

| SMILES | activity change, negative = toxicity |
| --- | --- |
| O=C(Nc1nnc(-c2ccccc2)s1)c1cc(-c2ccccc2)on1 | 16.2% (inactive) |
| O=C(c1cc(-c2ccccc2)on1)N1CCC(CO)CC1 | 9.31% (inactive) |
| c1ccc(-c2nnc(-c3ccccn3)nc2NCCN2CCOCC2)cc1 | 3.62% (inactive) |
| Cc1cccc(NC(=O)c2cc(-c3ccccc3)on2)n1 | 2.1% (inactive) |
| c1ccc(CNc2nc(-c3ccccn3)nnc2-c2ccccc2)cc1 | 11.5% (inactive) |
| COc1cccc(CNc2nc(-c3ccccn3)nnc2-c2ccccc2)c1 | -8.43% (inactive) |
| OCCCNc1nc(-c2ccccn2)nnc1-c1ccccc1 | 17.6% (inactive) |
| c1ccc(-c2csc(Nc3nc(-c4ccccn4)nnc3-c3ccccc3)n2)cc1 | -2.4% (inactive) |
| c1ccc(-c2nnc(-c3ccccn3)nc2NCC2CCOCC2)cc1 | 14.9% (inactive) |
| CC(C)(C)CCNc1nc(-c2ccccn2)nnc1-c1ccccc1 | -16.3% (inactive) |
| C[C@H](Nc1nc(-c2ccccn2)nnc1-c1ccccc1)C1CCCCC1 | -13.5% (inactive) |
| O=C(c1cc(-c2ccccc2)on1)N1CCC(N2CCCC2)CC1 | 4.1% (inactive) |
| CN(C)CCNC(=O)c1cc(-c2ccccc2)on1 | 7.75% (inactive) |
| O=C(NCCCN1CCOCC1)c1cc(-c2ccccc2)on1 | 15.2% (inactive) |
| COc1ccc(CNc2nc(-c3ccccn3)nnc2-c2ccccc2)cc1 | 1.65% (inactive) |
| Cc1cccc(Nc2nc(-c3ccccn3)nnc2-c2ccccc2)n1 | -13.3% (inactive) |
| CN1CCN(c2nc(-c3ccccn3)nnc2-c2ccccc2)CC1 | -11.4% (inactive) |
| O=C(Nc1ncc2ccccc2n1)c1cc(-c2ccccc2)on1 | -15.3% (inactive) |
| Cc1ccccc1CNc1nc(-c2ccccn2)nnc1-c1ccccc1 | -8.68% (inactive) |
| O=C(NCCN1CCCCC1)c1cc(-c2ccccc2)on1 | 14.1% (inactive) |
| O=C(Nc1ccc2ccccc2n1)c1cc(-c2ccccc2)on1 | 16.8% (inactive) |
| CC1CN(Cc2ccc(O)c3ncccc23)CC(C)O1 (centres undefined) | -3.44% (inactive) |
| OCC1CCN(Cc2ccc(O)c3ncccc23)CC1 | -18.1% (inactive) |
| c1ccc(-c2cnc(Nc3nc(-c4ccccn4)nnc3-c3ccccc3)s2)cc1 | 10.3% (inactive) |
